# Results of several laboratories.
# Compare with care: the assays were run in different laboratories.
# Target: 5-hydroxytryptamine receptor 7 (HTR7, Homo sapiens, UniProt P34969)
# Tested at: 10 µM
SMILES,assay,inhibition
CCCNc1nc2ccccc2n1Cc1ccc(Cl)cc1,ligand displacement,13.5%
COc1cc2c3c(c1OC)-c1cc4c(cc1CC3N(C)CC2)OCO4 (racemic),"ligand displacement, radioligand",96.7%
C[C@@H](c1cccc(C#N)c1)n1cc(Cl)cc(C(N)=O)c1=N,ligand displacement,4.17%
N#Cc1cc(Cn2c(N3CCCC3)nc3ccccc32)ccc1F,ligand displacement,-11.2%
CCN(CC)c1ccc(C2Nc3ccc(C(=O)c4ccccc4)cc3NC3=C2C(=O)CC(C)(C)C3)cc1 (stereo not drawn),"ligand displacement, radioligand",4%
COc1cc(NC(C)=O)c(Cl)cc1C(=O)Nc1nccs1,"ligand displacement, radioligand",-7.7%
COc1cc2c3c(c1OC)-c1cc4c(cc1CC3N(C)CC2c1ccccc1)OCO4 (stereo not drawn),"ligand displacement, radioligand",< 50%
Oc1cccc(Nc2nc(-c3ccc(F)cc3F)cs2)c1,"ligand displacement, radioligand",-31.9%
CC(C)(C)OC(=O)N1CCCC1CNC1CCC(c2cc(F)ccc2F)(S(=O)(=O)c2ccc(Cl)cc2)CC1 (stereo not drawn),cell-free assay,70.7%
